# Measured values pooled from the literature.
# Compare with care: the assays were run in different laboratories.
# Observed: cell growth or viability
Structure (SMILES),cell line,method,tested at,time,quantity,value
Nc1cc(C(F)(F)F)c(-c2cc(N3CCOCC3)nc(N3CCOCC3)n2)cn1,MB002,,,7 days,IC50,172 nM
COc1cc(Nc2nccc(-c3cnn4nc(OC)ccc34)n2)cc(C(F)(F)F)c1,SK-ES1,ATP luminescence,,,IC50,190 nM
CC(=O)c1sc(=NN=C(C)c2c(O)c3ccccc3oc2=O)n(C)c1C,human Skin fibroblast,MTT,,48 h,IC50,> 100000 nM
CC(=O)c1c(C)c2cnc(Nc3ccc(N4CCNCC4)cn3)nc2n(C2CCCC2)c1=O,MB002,,,7 days,IC50,10.8 nM
COc1ccc(-c2ccc(-c3ccc(C(=N)N)nc3)s2)cc1Cl,SK-MEL-5,SRB,,,GI50,1.82 µM
CC(=O)Nc1cccc(-n2c(=O)n(C3CC3)c(=O)c3c(Nc4ccc(I)cc4F)n(C)c(=O)c(C)c32)c1,Calu-6,resazurin,0.1 µM,72 h,viability,62.6%
CC(C)C[C@H](NC(=O)[C@H](Cc1ccccc1)NC(=O)c1cnccn1)B(O)O,NCI-H1563,ATP luminescence,,,IC50,22 nM
COc1cc2c(Nc3ccc(Br)cc3F)ncnc2cc1OCC1CCN(C)CC1,BT-474,ATP luminescence,,72 h,GI50,5.91 µM
CCOc1cc(C(C)(C)C)ccc1C1=N[C@@](C)(c2ccc(Cl)cc2)[C@@](C)(c2ccc(Cl)cc2)N1C(=O)N1CCN(CCCS(C)(=O)=O)CC1,MB002,,,7 days,IC50,99.4 nM
CC(=O)OC[C@H]1O[C@@H]([S-])[C@H](OC(C)=O)[C@@H](OC(C)=O)[C@@H]1OC(C)=O.CCP(CC)CC.[Au+],KB 3-1,WST-1,,,Kb,100 nM
C[C@H]1Oc2cc(cnc2N)-c2c(nn(C)c2C#N)CN(C)C(=O)c2ccc(F)cc21,HD-MB03,,,7 days,IC50,> 10000 nM
CCCCCCCCCC(=O)N[C@@H](Cc1c[nH]c2ccccc12)C(=O)N[C@H](CC(N)=O)C(=O)N[C@@H](CC(=O)O)C(=O)N[C@@H]1C(=O)NCC(=O)N[C@@H](CCCN)C(=O)N[C@@H](CC(=O)O)C(=O)N[C@H](C)C(=O)N[C@@H](CC(=O)O)C(=O)NCC(=O)N[C@H](CO)C(=O)N[C@@H]([C@H](C)CC(=O)O)C(=O)N[C@@H](CC(=O)c2ccccc2N)C(=O)O[C@@H]1C,KB 3-1,WST-1,,,Kb,> 64000 nM
